Test results taken from ChEMBL document CHEMBL1143314, “Bone selective effect of an estradiol conjugate with a novel tetracycline-derived bone-targeting agent” (2009).
The source made the active and inactive calls. The calls are words filed in the database; no cut-off is given here.

Experiments:
Hydroxyapatite [1] = test: Binding affinity to bone mineral hydroxyapatite
Outline: (§1)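 Analyte 10^-5 M final in 50 mM Tris–HCl pH 7.4, 1% DMSO (from 10^-3 M DMSO stock), mixed by inversion 4 min with HA slurry (0.5 g/100 mL) or buffer alone, centrifuged 12,000g 3 min. Supernatant UV-vis scanned 220–520 nm; concentration at λmax by Beer–Lambert; fraction adsorbed calculated. Tetracycline reference set to index 100.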

Rattus norvegicus [2] = test: Antibone resorptive activity in sc dosed Sprague-Dawley rat assessed as inhibition of bilaterally ovariectomization-induced decrease in body weight normalized uterine mass administered 4 days after sugery at three times per week schedule for 6 weeks; type: functional
Outline: (§2)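 Three-month-old female Sprague–Dawley rats, bilaterally ovariectomized or sham-operated, given vehicle or drug s.c. three times weekly from 4 days post-surgery for 6 weeks. Excised femur and uterus weighed, normalized to body mass. Percent effect = (treatment − OVX control)/(sham − OVX control); n = 6–10 per group; mean SEM; ED50 from dose–response curves.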

Rattus norvegicus [3] = test: Antibone resorptive activity in sc dosed Sprague-Dawley rat assessed as inhibition of bilaterally ovariectomization-induced decrease in body weight normalized femoral mass administered 4 days after sugery at three times per week schedule for 6 weeks; type: functional; outline: as §2
Hydroxyapatite [4] = test: Binding affinity to bone mineral hydroxyapatite relative to tetracyclin; outline: as §1
Hydroxyapatite [5] = test: Binding affinity to bone mineral hydroxyapatite assessed as binding index; outline: as §1

Q: With `NC(=O)C1C(=O)CCCC1=O` as the molecule, how does the Activity (Hydroxyapatite [1]) read?
A: inactive

Q: Which ED50 (Rattus norvegicus [2]) does the source give for `C[C@]12CC[C@@H]3c4ccc(O)cc4CC[C@H]3[C@@H]1CC[C@@H]2O` [ESTRADIOL] here?
A: 0.009 µmol/kg

Q: What about the Activity (Rattus norvegicus [3]) of the same molecule?
A: Dose-dependent effect

Q: What about the ED50 (Rattus norvegicus [3]) of the same molecule?
A: 0.01 µmol/kg

Q: With `NC(=O)c1c(O)ccc(N)c1O` as the molecule, how does the Activity (Hydroxyapatite [4]) read?
A: 50%

Q: For `CN(C)[C@@H]1C(O)=C(C(N)=O)C(=O)[C@@]2(O)C(O)=C3C(=O)c4c(O)cccc4[C@@](C)(O)[C@H]3C[C@@H]12`, which Activity (Hydroxyapatite [5]) is on record?
A: 100

Q: For `O=C(O)c1c(O)cccc1O`, which Activity (Hydroxyapatite [1]) is on record?
A: inactive

Q: How did the Activity (Hydroxyapatite [1]) turn out when `NC(=O)c1c(O)cccc1O` was run?
A: inactive
